Five molecules from ChEMBL document CHEMBL4177541, “Identification of Pyridinium with Three Indole Moieties as an Antimicrobial Agent” (J Nat Prod, 2017) can be followed below.

In brackets after ≈: the same amount, converted by molar mass. A value given as a limit tells only on which side of the number the result lay.

For one assay, the system named is Bacillus cereus. Description: Antimicrobial activity against Bacillus cereus incubated for 20 hrs by CLSI protocol based method. It is filed as functional.
The next assay concerns Staphylococcus aureus. Kind of assay: Antimicrobial activity against methicillin-sensitive Staphylococcus aureus incubated for 20 hrs by CLSI protocol based method. Type of assay: functional.
A further assay relates to Candida albicans. Description: Antimicrobial activity against Candida albicans incubated for 24 hrs by CLSI protocol based method. Type of assay: functional.
For another assay, the system named is Escherichia coli. Kind of assay: Antimicrobial activity against Escherichia coli W3110 incubated for 20 hrs by CLSI protocol based method. It is filed as functional. As to conditions: W3110, 20 h.
The subject of another assay is P388. Description: Cytotoxicity against mouse P388 cells assessed as reduction in cell viability by MTT assay. Type of assay: functional, cell-based. The essentials: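 P388 murine leukemia cells were maintained in DMEM with 10% FBS and penicillin-streptomycin. After compound exposure, MTT (15 μL of a 5.0 mg/mL solution) was added for 3 h. The supernatant was removed and formazan dissolved in DMSO. IC50 was derived.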

On to `CC1(C)S[C@@H]2[C@H](NC(=O)[C@H](N)c3ccccc3)C(=O)N2[C@H]1C(=O)O` [AMPICILLIN], for which the MIC against Bacillus cereus was 0.063 µg/mL (≈ 0.18 µM); in the assay on Staphylococcus aureus, 0.5 µg/mL (≈ 1.43 µM); with Candida albicans, 100 µg/mL (≈ 286 µM); in the assay on Escherichia coli, 4 µg/mL (≈ 11.4 µM).

With `Brc1cc(Br)c[n+](CCc2c[nH]c3ccccc23)c1.[Br-]`, the MIC against Bacillus cereus was over 100 µg/mL; against Staphylococcus aureus, over 100 µg/mL; in the assay with Candida albicans, 100 µg/mL; with Escherichia coli it was over 100 µg/mL. Also, the IC50 in the assay on P388 is 76 µM.

Turning to `[Br-].c1ccc2c(CC[n+]3cc(-c4c[nH]c5ccccc45)cc(-c4c[nH]c5ccccc45)c3)c[nH]c2c1`, the MIC is 0.78 µg/mL against Bacillus cereus, 1.56 µg/mL in the assay on Staphylococcus aureus, 12.5 µg/mL in the assay on Candida albicans and over 100 µg/mL with Escherichia coli. Besides, the IC50 in the assay on P388 came to 1 µM.

On to `[Br-].c1cc[n+](CCc2c[nH]c3ccccc23)cc1`, for which the MIC was over 100 µg/mL against Bacillus cereus, over 100 µg/mL in the assay on Staphylococcus aureus, 100 µg/mL in the assay with Candida albicans and over 100 µg/mL with Escherichia coli. Also, the half-inhibitory concentration (IC50) in the assay on P388 turned out to be 53 µM.

As for `[Br-].c1ccc2c(CC[n+]3cccc(-c4c[nH]c5ccccc45)c3)c[nH]c2c1`, the MIC in the assay with Bacillus cereus is 25 µg/mL; with Staphylococcus aureus it was 50 µg/mL; with Candida albicans it was 100 µg/mL; in the assay on Escherichia coli, over 100 µg/mL. Also, in the assay with P388, the half-inhibitory concentration (IC50) was found to be 50 µM.
